Reference: ChEMBL document CHEMBL1132841, “Optimization of a somatostatin mimetic via constrained amino acid and backbone incorporation” (Bioorg Med Chem Lett, 2000)

Assays:
[1] = biological target: T1, Somatostatin receptor type 4 (Homo sapiens, UniProt P31391); assay: Inhibition of somatostatin binding to sst4 receptor at 1 uM in radioligand binding assay ([125I]Tyr11-SRIF) in membranes from CHO-K1 cells; format: cell membranes
Procedure, shortened: (§1)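 Competitive binding against [125I]-Tyr11-SRIF on membranes from CHO-K1 cells expressing human sst1–sst5, with each test compound at a single concentration. Nonspecific binding was defined with unlabelled SRIF. Incubations were stopped by rapid filtration through 0.5% PEI-soaked glass-fibre filters, then three washes in 50 mM Tris-HCl pH 7.4 with 5 mg/mL BSA. Filter radioactivity was gamma counted.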

[2] = biological target: T2, Somatostatin receptor type 3 (Homo sapiens, UniProt P32745); assay: Inhibition of somatostatin binding to sst3 receptor at 1 uM in radioligand binding assay ([125I]Tyr11-SRIF) in membranes from CHO-K1 cells; format: cell membranes; procedure, shortened: as §1
[3] = biological target: T3, Somatostatin receptor type 1 (Homo sapiens, UniProt P30872); assay: Inhibition of somatostatin binding to sst1 receptor at 1 uM in radioligand binding assay ([125I]Tyr11-SRIF) in membranes from CHO-K1 cells; format: cell membranes; procedure, shortened: as §1
[4] = biological target: T4, Somatostatin receptor type 5 (Homo sapiens, UniProt P35346); assay: Inhibition of somatostatin binding to sst5 receptor at 1 uM in radioligand binding assay ([125I]Tyr11-SRIF) in membranes from CHO-K1 cells; format: cell membranes; procedure, shortened: as §1
[5] = biological target: T5, Somatostatin receptor type 2 (Homo sapiens, UniProt P30874); assay: Inhibition of somatostatin binding to sst2 receptor at 1 uM in radioligand binding assay ([125I]Tyr11-SRIF) in membranes from CHO-K1 cells; format: cell membranes; procedure, shortened: as §1
[6] = biological target: T4, Somatostatin receptor type 5; assay: Inhibitory concentration required for somatostatin 5 receptor in radioligand binding assay ([125I]-Tyr11-SRIF)
Procedure, shortened: (§2)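 IC50 values were determined by displacement of [125I]-Tyr11-SRIF on membranes from CHO-K1 cells expressing the relevant human sst subtype. Unlabelled SRIF defined nonspecific binding. Bound ligand was separated by rapid filtration on glass-fibre filters pre-soaked in 0.5% PEI. Filters were washed three times with 50 mM Tris-HCl pH 7.4 containing 5 mg/mL BSA and gamma counted.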

[7] = biological target: T3, Somatostatin receptor type 1; assay: Inhibitory concentration required for somatostatin 1 receptor in radioligand binding assay ([125I]Tyr11-SRIF); procedure, shortened: as §2
[8] = biological target: T5, Somatostatin receptor type 2; assay: Inhibitory concentration required for somatostatin 2 receptor in radioligand binding assay ([125I]Tyr11-SRIF); procedure, shortened: as §2
[9] = biological target: T1, Somatostatin receptor type 4; assay: Inhibitory concentration required for somatostatin 4 receptor in radioligand binding assay ([125I]Tyr11-SRIF); procedure, shortened: as §2
[10] = biological target: T2, Somatostatin receptor type 3; assay: Inhibitory concentration required for somatostatin 3 receptor in radioligand binding assay ([125I]Tyr11-SRIF); procedure, shortened: as §2

T4 sequence (P35346 whole entry): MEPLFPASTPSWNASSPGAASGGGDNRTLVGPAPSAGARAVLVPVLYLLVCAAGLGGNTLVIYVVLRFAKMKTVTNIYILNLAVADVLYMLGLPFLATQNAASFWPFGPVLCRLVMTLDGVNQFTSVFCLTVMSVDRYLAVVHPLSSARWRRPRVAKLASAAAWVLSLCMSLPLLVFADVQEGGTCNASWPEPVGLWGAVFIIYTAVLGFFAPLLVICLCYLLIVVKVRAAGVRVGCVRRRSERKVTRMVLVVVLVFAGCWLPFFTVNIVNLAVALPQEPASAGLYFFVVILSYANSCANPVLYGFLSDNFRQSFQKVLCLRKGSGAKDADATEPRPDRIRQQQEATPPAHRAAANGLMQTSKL
T2 sequence (P32745 whole entry): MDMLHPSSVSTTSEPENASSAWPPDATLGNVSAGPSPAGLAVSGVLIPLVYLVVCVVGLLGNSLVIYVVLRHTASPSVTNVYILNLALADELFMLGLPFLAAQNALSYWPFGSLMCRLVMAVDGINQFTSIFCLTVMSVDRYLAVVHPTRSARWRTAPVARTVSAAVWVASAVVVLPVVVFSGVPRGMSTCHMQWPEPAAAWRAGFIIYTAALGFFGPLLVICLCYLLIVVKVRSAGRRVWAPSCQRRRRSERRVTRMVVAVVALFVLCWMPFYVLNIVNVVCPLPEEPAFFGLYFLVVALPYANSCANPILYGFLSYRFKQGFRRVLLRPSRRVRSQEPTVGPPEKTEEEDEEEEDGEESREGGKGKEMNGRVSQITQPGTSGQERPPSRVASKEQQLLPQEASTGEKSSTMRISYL
T5 sequence (P30874 whole entry): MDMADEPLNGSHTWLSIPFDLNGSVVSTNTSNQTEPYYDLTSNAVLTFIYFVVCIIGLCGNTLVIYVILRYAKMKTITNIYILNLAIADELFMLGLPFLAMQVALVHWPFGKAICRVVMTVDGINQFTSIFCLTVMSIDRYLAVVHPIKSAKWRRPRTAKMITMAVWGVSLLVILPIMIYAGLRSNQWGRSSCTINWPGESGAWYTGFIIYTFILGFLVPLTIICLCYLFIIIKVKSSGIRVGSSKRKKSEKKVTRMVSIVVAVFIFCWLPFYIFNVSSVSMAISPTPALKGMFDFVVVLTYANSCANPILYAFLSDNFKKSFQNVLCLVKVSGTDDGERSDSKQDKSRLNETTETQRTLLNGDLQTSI
T1 sequence (P31391 whole entry): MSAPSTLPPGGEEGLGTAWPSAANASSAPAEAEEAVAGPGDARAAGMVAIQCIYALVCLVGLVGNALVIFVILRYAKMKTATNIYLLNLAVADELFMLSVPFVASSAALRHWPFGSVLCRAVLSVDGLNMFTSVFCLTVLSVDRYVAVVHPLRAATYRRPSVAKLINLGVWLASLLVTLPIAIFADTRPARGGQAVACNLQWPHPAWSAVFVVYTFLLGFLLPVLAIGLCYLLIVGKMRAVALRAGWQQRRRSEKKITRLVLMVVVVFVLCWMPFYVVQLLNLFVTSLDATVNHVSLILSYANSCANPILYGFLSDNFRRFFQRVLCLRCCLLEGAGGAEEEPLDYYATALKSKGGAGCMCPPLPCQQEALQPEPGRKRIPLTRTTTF
T3 sequence (P30872 whole entry): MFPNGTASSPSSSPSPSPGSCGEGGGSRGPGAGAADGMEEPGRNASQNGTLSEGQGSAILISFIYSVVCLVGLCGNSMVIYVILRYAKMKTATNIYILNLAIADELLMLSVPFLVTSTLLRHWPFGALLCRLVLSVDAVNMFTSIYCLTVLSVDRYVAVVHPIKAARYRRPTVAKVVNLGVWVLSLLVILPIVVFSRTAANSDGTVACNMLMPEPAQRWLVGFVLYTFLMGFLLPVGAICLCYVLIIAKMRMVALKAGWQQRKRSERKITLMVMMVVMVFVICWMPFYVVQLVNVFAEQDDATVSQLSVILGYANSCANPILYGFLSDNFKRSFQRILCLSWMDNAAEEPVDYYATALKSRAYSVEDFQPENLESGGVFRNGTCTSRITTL

inhibition [1] | inhibition [2] | inhibition [3] | inhibition [4] | inhibition [5] | IC50 [6] | IC50 [7] | IC50 [8] | IC50 [9] | IC50 [10] | Compound
17% | 16% | 28% | 50% | 20% |  |  |  |  |  | NCC[C@H]1C[C@@H]2C(=O)N(Cc3cccc4ccccc34)CCS[C@H](Cc3c[nH]c4ccccc34)C(=O)N2C1
12% | 19% | 13% | 56% | 7% |  |  |  |  |  | NCC[C@@H]1C[C@@H]2C(=O)N(Cc3cccc4ccccc34)CCS[C@H](Cc3c[nH]c4ccccc34)C(=O)N2C1
99% | 44% | 64% | 89% | 74% | 41 nM | 407 nM | 275 nM | 41 nM | 1260 nM | NCCCC1CCCN2C(=O)[C@@H](Cc3c[nH]c4ccccc34)SCCN(Cc3cccc4ccccc34)C(=O)C12 (stereo not given in full)
43% | 42% | 64% | 99% | 33% | 87 nM | 501 nM | 1590 nM | 1050 nM | 3090 nM | NCCCC[C@H]1NC(=O)[C@@H](Cc2c[nH]c3ccccc23)SCCN(Cc2cccc3ccccc23)C1=O
41% | 13% | 36% | 64% | 7% |  |  |  |  |  | NCCCC[C@H]1NC(=O)[C@@H](Cc2c[nH]c3ccccc23)Sc2ccccc2CN(Cc2cccc3ccccc23)C1=O
